Measurements published in ChEMBL document CHEMBL1135673, “Antitumor imidazotetrazines. 41. Conjugation of the antitumor agents mitozolomide and temozolomide to peptides and lexitropsins bearing DNA major and minor groove-binding structural motifs” (J Med Chem, 2002).
Peptide text beside a SMILES is read from it. * marks the point of attachment. X1 = O=C(c1ncn2c(=O)n(CCCl)nnc12)*

Tests used:
Assay type in all cases: functional, cell-based
[1] = In vitro cytotoxicity against mouse TLX5 lymphoma cells
How it was run: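 TLX5 lymphoma cells kept in exponential growth at 2 × 10⁴ cells/mL in RPMI 1640 with 15% fetal calf serum. Cells were dosed with drug in DMSO (10 μL per 2 mL well), triplicate wells per concentration, with DMSO-only controls. After 72 h at 37 °C under 5% CO₂, cells were Coulter-counted. IC₅₀ was taken from % of control growth plots as the mean of two determinations.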

[2] = In vitro cytotoxicity against human xeroderma pigmentosum fibroblast cells HMGZip (mer-)
How it was run: (§1)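 Xeroderma pigmentosum fibroblasts HMGZip 1a (Mer⁻) and HMGhAT 2b (Mer⁺) grown in MEM, plated at 1000 cells/well, and assayed by the method of Baer et al.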

[3] = In vitro cytotoxicity against human xeroderma pigmentosum fibroblast cells […] (mer+); how it was run: as §1

COC(=O)[C@@H](NC(=O)[C@H](C)NC(=O)c1ncn2c(=O)n(CCCl)nnc12)C(C)C
IC50 [1]: 6.9 µM

CC(C)C[C@@H](NC(=O)c1ncn2c(=O)n(CCCl)nnc12)C(=O)O
IC50 [2]: 57 µM

COC(=O)C(CCCCN)NC(=O)c1ncn2c(=O)n(CCCl)nnc12 (stereo not drawn)
IC50 [2]: 68 µM

NC(=O)CNC(=O)c1ncn2c(=O)n(CCCl)nnc12
IC50 [1]: 34 µM

C[C@@H](NC(=O)c1ncn2c(=O)n(CCCl)nnc12)C(=O)O
IC50 [2]: 198 µM

COC(=O)C(CO)NC(=O)c1ncn2c(=O)n(CCCl)nnc12 (stereo not drawn)
IC50 [1]: 5 µM

COC(=O)C(C)NC(=O)c1ncn2c(=O)n(CCCl)nnc12 (stereo not drawn)
IC50 [1]: 1.5 µM

CC(C)(C)NC(=O)c1ncn2c(=O)n(CCCl)nnc12
IC50 [1]: 2 µM

O=C(O)c1ncn2c(=O)n(CCCl)nnc12
IC50 [1]: 15.8 µM

COC(=O)C(CCSC)NC(=O)c1ncn2c(=O)n(CCCl)nnc12 (stereo not drawn)
IC50 [1]: 50 µM

CC(C)[C@H](NC(=O)[C@@H](NC(=O)c1ncn2c(=O)n(CCCl)nnc12)[C@@H](C)O)C(=O)NCC(=O)O
IC50 [2]: 437 µM | IC50 [3]: > 500 µM

COC(=O)C(Cc1c[nH]c2ccccc12)NC(=O)c1ncn2c(=O)n(CCCl)nnc12 (stereo not drawn)
IC50 [1]: 3.7 µM

CCOC(=O)CNC(=O)c1ncn2c(=O)n(CCCl)nnc12
IC50 [1]: 25 µM

NCCCCC(NC(=O)c1ncn2c(=O)n(CCCl)nnc12)C(=O)O (stereo not drawn)
IC50 [2]: 42 µM

CC(C)[C@H](NC(=O)[C@@H](NC(=O)c1ncn2c(=O)n(CCCl)nnc12)[C@@H](C)O)C(=O)NCC(=O)N[C@@H](CCCN=C(N)N)C(=O)O (X1-TVGR-OH)
IC50 [2]: 288 µM | IC50 [3]: > 500 µM

CC(C)[C@H](NC(=O)[C@@H](NC(=O)c1ncn2c(=O)n(CCCl)nnc12)[C@@H](C)O)C(=O)N[C@@H](CO)C(=O)N[C@@H](CCCN=C(N)N)C(=O)O (X1-TVSR-OH)
IC50 [2]: 351 µM | IC50 [3]: > 500 µM

NC(=O)c1ncn2c(=O)n(CCCl)nnc12 [MITOZOLOMIDE]
IC50 [2]: 20 µM | IC50 [1]: 2.5 µM | IC50 [3]: 30 µM

Cn1nnc2c(C(N)=O)ncn2c1=O [TEMOZOLOMIDE]
IC50 [1]: 5 µM
